Beta cell apopt: inhibitors of cytokine-induced beta cell apoptosis, primary screen, luminescence. hit rate 0.8% among 300,000. INS-1E cytokine-induced death, ATP luminescence, 48 h; percent of positive-control rescue, neutral wells zero. protection from apoptosis, % (no concentration beside the values). AID 435005, 2010;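 active = Every replicate reaches about 75%, or at least half do and their mean reaches it too, limit read from the data; inconclusive = At least half of replicates reach the limit but their mean does not; inactive = Under half of replicates reach the limit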;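 note: higher means more ATP so stronger rescue from cytokine killing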
PREPL inhibitor: PREPL enzyme inhibitors, primary screen, biochemical, fluorescence polarization; Prolyl endopeptidase-like (Homo sapiens), Q4J6C6; recombinant PREPL, fluorescence polarization activity-based probe; inhibition, % at 5.96 µM; hit rate 0.68% among 320,000; AID 2751, 2010
Target sequence (Q4J6C6 whole entry, looked up): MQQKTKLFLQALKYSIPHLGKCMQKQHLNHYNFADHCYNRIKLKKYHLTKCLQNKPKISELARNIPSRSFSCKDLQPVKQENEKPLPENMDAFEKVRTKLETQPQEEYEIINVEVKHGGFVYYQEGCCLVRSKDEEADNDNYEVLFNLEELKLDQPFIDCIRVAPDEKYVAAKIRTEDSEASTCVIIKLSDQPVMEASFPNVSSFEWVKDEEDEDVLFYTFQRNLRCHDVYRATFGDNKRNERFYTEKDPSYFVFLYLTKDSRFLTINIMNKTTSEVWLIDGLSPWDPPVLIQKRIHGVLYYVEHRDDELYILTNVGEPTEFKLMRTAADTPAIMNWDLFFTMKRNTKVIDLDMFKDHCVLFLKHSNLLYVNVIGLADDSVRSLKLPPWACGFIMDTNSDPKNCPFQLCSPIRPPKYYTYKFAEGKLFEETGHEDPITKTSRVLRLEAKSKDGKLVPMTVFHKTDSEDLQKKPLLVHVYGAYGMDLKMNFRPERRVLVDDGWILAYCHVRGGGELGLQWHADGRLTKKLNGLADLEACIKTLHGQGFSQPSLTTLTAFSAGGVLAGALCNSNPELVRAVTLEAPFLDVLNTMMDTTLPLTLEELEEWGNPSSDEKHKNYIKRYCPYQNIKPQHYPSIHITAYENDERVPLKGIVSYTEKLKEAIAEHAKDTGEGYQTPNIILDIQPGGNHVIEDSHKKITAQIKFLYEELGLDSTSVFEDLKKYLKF
NR3A LBD binder: binders of NR3A ligand-binding domain, primary screen, biophysical, differential scanning fluorimetry, uHTS | Glutamate receptor ionotropic, NMDA 3A (GRIN3A) ligand-binding domain | NR3A LBD differential scanning fluorimetry, Tm shift; 0% = protein alone, 100% = glycine-bound protein | Tm shift relative to glycine control, % at 25 µM | hit rate 2.5% among 340,000 | AID 1259313, 2017;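 active = melting temperature shift of at least 10% of the positive control shift, at one fixed dose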
CSC inhib: cancer stem cell viability inhibitors, primary screen, luminescence. AID 2717, 2010. inhibition, % at 7.5 µM. cancer stem cell-like cells viability. hit rate 1.1% among 300,000; in the data active = inhibition above about 75%; inconclusive = no clear call, values can overlap the other calls; tested in HMLE shEcad cells
CHOP inhibitor: inhibitors of CHOP promoter induction, primary screen, cell-based, unfolded protein response, luciferase reporter. CHO-K1 CHOP-promoter luciferase, tunicamycin-induced, 15-18 h. hit rate 3.8% among 220,000. inhibition, % at 10 µM. AID 2732, 2010;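 active = compounds that reduced the stress-induced luciferase reporter signal by more than about 70% of percent inhibition, limit read from the data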
T cruzi repl: inhibitors of intracellular T. cruzi growth, primary screen, luminescence, NIH3T3 host cells. T. cruzi beta-gal in NIH3T3, 90 h. inhibition, % (no concentration beside the values). hit rate 1.4% among 300,000. AID 1885, 2009;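 active = mean inhibition across valid replicates above about 55%, limit read from the data; inconclusive = mean below that limit but half or more replicates reach it; inactive = mean below it, under half of replicates reach it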;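 note: signal also drops with host cell toxicity which is not excluded here; higher percent means less beta-gal luminescence so fewer parasites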
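Assay system: NIH/3T3 host cells with β-galactosidase reporter T. cruzi; input: 5,000 host fibroblasts per well; compound: single 50 nL compound addition per well in DMSO; timing: ≥90 h infection period, 3 h prior cell attachment; measured by: GalScreen β-gal luminescence, detergent lysis, 60 min; evaluation: percent inhibition of parasite-derived β-gal signal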
PREPL inh cf: human PREPL enzyme inhibitors, confirmation, biochemical, fluorescence polarization; shares compounds with PREPL inhibitor; recombinant PREPL, fluorescence polarization activity probe; inhibition, % at 5.96 µM; hit rate 67% among 2,000; AID 2803, 2010
Of the large screens only hits and unclear results are named; the others gave an inactive call (follow-up assays come after a bar, where shown). The list is not random: actives were taken first. Their share in the collection is about 6.7%. Cut-off read from the data, not from the text of the source, unless noted: active = inhibition above about 43%; inactive = the rest.

CN(CC1CCCN(CCc2ccc(F)cc2)C1)C(=O)CCC(N)=O (centres undefined)	none (no result: CHOP inhibitor)
Cn1c(=O)n(CCOc2ccccc2Cl)c2ccccc21	none
COc1ccc(Nc2c3ccccc3nc3ccccc23)cc1	PREPL inhibitor 47 (no result: CHOP inhibitor) | PREPL inh cf 45
COCCN1C=C2C(=O)C(C)(OC(=O)CCC(=O)OC)C(=O)C(Br)=C2C=C1c1ccc(OC)cc1 (centres undefined)	PREPL inhibitor 64 (no result: CHOP inhibitor) | PREPL inh cf inactive
Brc1csc(/C=N/Nc2nc3ccccc3s2)c1	PREPL inhibitor 54, NR3A LBD binder 22 | PREPL inh cf inactive
CCN(/C=N/c1sc2c(c1C#N)CCCCC2)CC	none (no result: T cruzi repl)
O=C(COC(=O)CCS(=O)(=O)c1ccc(F)cc1)NC1CCCCC1	none (no result: CSC inhib, CHOP inhibitor, T cruzi repl)
COc1cc(/C=C(\C#N)C(=O)c2ccc(O)c(O)c2)cc(I)c1O	PREPL inhibitor 55.8, CHOP inhibitor 85.7 (no result: T cruzi repl) | PREPL inh cf inactive
CCOC(=O)c1cnc(-n2nc(C)cc2C)nc1Nc1ccc(OC)cc1	none
CC[C@@H](C)[C@@H]1CN([C@@H](C)CN2CCC[C@H]2CN2C(N)=NC[C@@H]2Cc2ccccc2)C(=N)N1CCc1ccc(Cl)c(Cl)c1	PREPL inhibitor 52 (no result: CSC inhib, CHOP inhibitor, T cruzi repl) | PREPL inh cf inactive
COc1ccc(Cl)cc1-c1n[nH]c(=S)n1C1CCCCC1	none
CCN(CC)CCCN1C=C2C(=O)C(C)(OC(=O)CCc3ccccc3)C(=O)C=C2C=C1c1ccc(C#N)cc1 (centres undefined)	PREPL inhibitor 43 | PREPL inh cf inactive
COc1ccc(S(=O)(=O)N2CCOCC2)cc1NC(=O)Cc1coc2cc(C)c(C)cc12	none (no result: CHOP inhibitor)
CCN1/C(=C/C=C/c2oc3ccc(-c4ccccc4)cc3[n+]2CC)Oc2ccc(-c3ccccc3)cc21	Beta cell apopt 111, PREPL inhibitor 67, NR3A LBD binder 60, CSC inhib 116, CHOP inhibitor 108, T cruzi repl 90 | PREPL inh cf inactive
CCN1/C(=C/c2ccc3cc(C)ccc3[n+]2CC)Sc2ccccc21	Beta cell apopt 115, PREPL inhibitor 65, CSC inhib 102, CHOP inhibitor 108 | PREPL inh cf 57
CCN1C(=O)[C@H]2[C@@H](c3ccc(-c4ccc(Cl)c(Cl)c4)cc3)N[C@@](C)(C(=O)OC)[C@H]2C1=O	PREPL inhibitor 45.5 (no result: CHOP inhibitor) | PREPL inh cf inactive
CC#CCN1c2ccccc2[C@]23C[C@@H](C(=O)OC)N(C(=O)NC4CCCCC4)C2=NC(C(=O)OC)=C(C(=O)OC)[C@H]13	none (no result: CHOP inhibitor)
CCN(CC)CCn1c(=N)n(CC(O)c2ccc(OC)c(OC)c2)c2ccccc21 (centres undefined)	PREPL inhibitor 44.3 | PREPL inh cf inactive
CCN1C=C(C(C)=O)C(=O)CC1	none (no result: Beta cell apopt, PREPL inhibitor, CSC inhib, CHOP inhibitor, T cruzi repl)
O=C(N/N=C/c1cccc([N+](=O)[O-])c1)c1cc(-c2ccccc2)nc2ccccc12	none
COc1ccc(NCc2nnc(SCc3ccc(Cl)cc3)n2-c2ccccc2)cc1	PREPL inhibitor 52 | PREPL inh cf 49
Cc1cc(C(=O)OCC(=O)c2ccc(Br)s2)no1	none
CCc1ccc(-c2csc(NC(=O)C3=NN(c4ccccc4)C(=O)CC3)n2)cc1	PREPL inhibitor 44 | PREPL inh cf inactive
O=C(NCCc1c[nH]c2ccccc12)C(=O)NCC(c1ccco1)N1CCN(c2ccccc2)CC1 (centres undefined)	PREPL inhibitor 45.6 | PREPL inh cf inactive
CN1CCc2cc3c(c4c2[C@H]1[C@H](O)c1ccccc1-4)OCO3	none
O=C1COc2ccc(-c3csc(=Nc4ccc(OC(F)F)cc4)n3CC3CCCO3)cc2N1 (centres undefined)	PREPL inhibitor 46, CHOP inhibitor 78 | PREPL inh cf 49
Cn1c(=O)[nH]c2ccc([N+](=O)[O-])nc21	none
C[C@H](CO)N1C[C@H](C)[C@@H](CN(C)S(=O)(=O)c2ccccc2)Oc2c(NC(=O)NC3CCCCC3)cccc2C1=O	none (no result: CSC inhib, CHOP inhibitor, T cruzi repl)
CCOC(=O)c1ccc2ncc(C(=O)OCC)c(Nc3ccc(N4CCOCC4)cc3)c2c1	PREPL inhibitor 45 | PREPL inh cf inactive
O=C(c1cccnc1)N1CCN(Cc2cccc(F)c2)CC1	none
CCN1CCN(c2cc(C)c3cc(NC(=O)CCC(=O)N4CCN(c5ccccc5)CC4)ccc3n2)CC1	PREPL inhibitor 49 (no result: CHOP inhibitor) | PREPL inh cf 47
O=C(COC(=O)[C@@H]1CC(O)CN1S(=O)(=O)c1ccc2c(c1)OCCO2)Nc1cc(F)ccc1F (some centres undefined)	none (no result: CHOP inhibitor, T cruzi repl)
COc1ccc(N2CC(C(=O)OC(C)C(=O)c3ccccc3)CC2=O)cc1 (centres undefined)	none
Cc1noc(NS(=O)(=O)c2ccc(NC(=O)NC(C)(C(F)(F)F)C(F)(F)F)cc2)c1C	none (no result: CHOP inhibitor)
CCN(CC)CCCN1C=C2C(=O)C(C)(OC(=O)CCC(=O)OC)C(=O)C(Br)=C2C=C1c1ccc(OC)cc1 (centres undefined)	PREPL inhibitor 70 (no result: CHOP inhibitor) | PREPL inh cf 60
Nc1cc(N)cc(-c2nc3ccccc3[nH]2)c1	PREPL inhibitor 49 (no result: T cruzi repl) | PREPL inh cf inactive
COc1ccc2c(c1)[nH]c1c(N3CCN(Cc4ccc5c(c4)OCO5)CC3)ncnc12	Beta cell apopt 105, PREPL inhibitor 67, CHOP inhibitor 75 | PREPL inh cf 64
COc1ccc2nc3cc(Cl)ccc3c(Nc3cc(CN4CCCC4)c(O)c(CN4CCCC4)c3)c2n1	Beta cell apopt inconclusive, PREPL inhibitor 63.9, T cruzi repl 58.7 (no result: NR3A LBD binder, CHOP inhibitor) | PREPL inh cf 53.8
CCOC(=O)c1sc(NCc2ccco2)c(-c2nc3ccccc3s2)c1N	PREPL inhibitor 45 | PREPL inh cf 46
CCCCCn1c(=O)[nH]c2cc(C(=O)NCCCN3CCCCC3CC)ccc2c1=O (centres undefined)	none (no result: CHOP inhibitor)
COc1ccc(-n2c(-c3ccccc3)cc3c2CCCC3=O)cc1	PREPL inhibitor 49 | PREPL inh cf inactive
CCOC(=O)CN1C(=O)C(=O)N(Cc2ccccc2F)C1=O	none (no result: CHOP inhibitor)
C=CCN1C=C2C(=O)C(C)(OC(=O)CCC(=O)OC)C(=O)C(Br)=C2C=C1c1ccc(OC)cc1 (centres undefined)	PREPL inhibitor 74 | PREPL inh cf 58
O=C(Nc1ccc(NC(=O)c2ccc(Cl)cc2Cl)cc1)c1cccs1	none (no result: CHOP inhibitor)
COc1ccc(Nc2c3c(nc4ccccc24)CCC3)cc1	none (no result: CHOP inhibitor)
CCN(C1CCCCC1)S(=O)(=O)CCNC(=O)c1ccccc1	none (no result: CHOP inhibitor)
CC(C)(C)[C@H]1COC(=O)[C@@H](Cc2ccc(F)cc2)CC/C=C/C[C@@H](CC(=O)N[C@H](CO)Cc2ccccc2)C(=O)N1	PREPL inhibitor 47 (no result: CHOP inhibitor, T cruzi repl) | PREPL inh cf inactive
CC1(C)CC(NC(=O)c2cc(S(=O)(=O)N3CCOCC3)ccc2Cl)CC(C)(C)N1	none (no result: CHOP inhibitor, T cruzi repl)
Cc1[nH]c(C)c(S(=O)(=O)NCCc2ccc(S(N)(=O)=O)cc2)c1C(=O)N1CCCC1	PREPL inhibitor 54 (no result: CHOP inhibitor) | PREPL inh cf inactive
COc1cc(C(C(=O)NCc2ccccc2)N(C(=O)c2snc(C(N)=O)c2N)C2CCCC2)cc(OC)c1OC (centres undefined)	none (no result: CHOP inhibitor)
Cc1cccc(/N=C/c2c(O)ccc3oc4c(c23)CCCC4)n1	none
Cc1ccc(-n2[nH]c(C)c(C=Nc3ccc4[nH]c(=O)[nH]c4c3)c2=O)cc1C	PREPL inhibitor 57, NR3A LBD binder 16, CHOP inhibitor 81 | PREPL inh cf inactive
